Data taken from ChEMBL document CHEMBL3868589, “Purification, Conformational Analysis, and Properties of a Family of Tigerinin Peptides from Skin Secretions of the Crowned Bullfrog Hoplobatrachus occipitalis” (J Nat Prod, 2016).
Calls of active or inactive are those of the source. No cut-off for these calls is given here. Where a SMILES comes first, the peptide text is derived from it.

Tests used:
[1] = organism: Mus musculus; test: Cytotoxicity in mouse GLUTag cells assessed as effect on plasma membrane integrity through LDH release up to 1 uM after 20 mins in presence of glucose by nonradioactive CytoTox96 assay; assay type: toxicity, cell-based
Procedure, shortened: (§1)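 BRIN-BD11 and GLUTag cells exposed to peptides (1 nM to 1 μM; n = 3) for 20 min at 37 °C in KRB buffer with 5.6 mM glucose. Membrane integrity judged by LDH in supernatant, measured with CytoTox96 nonradioactive kit.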

[2] = Induction of GLP1 release in mouse GLUTag cells at 10 nM after 2 hrs by ELISA relative to basal level
[3] = tested on: BRIN-BD11; test: Inhibition of Katp in rat BRIN-BD11 cells assessed as minimum concentration required to produce increase in rate of insulin release over the basal rate after 20 mins in presence of 5.6 mM glucose by radioimmunoassay; assay type: cell-based
Procedure, shortened: (§2)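 BRIN-BD11 clonal β-cells attached overnight at 37 °C, then 20 min at 37 °C in KRB buffer with 5.6 mM glucose, peptides up to 1 μM. Insulin in supernatant by radioimmunoassay, expressed per 10^6 cells per 20 min. Parallel controls: 10 mM alanine, 1 μM GLP-1, 30 mM KCl.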

[4] = organism: Mus musculus; test: Toxicity in NIH Swiss mouse erythrocytes assessed as hemolytic activity up to 500 uM incubated for 60 mins; details: erythrocyte, 1 h
Procedure, shortened: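 Washed erythrocytes (2 × 10^7 cells) from male NIH Swiss mice incubated 60 min at 37 °C with peptides at 31−500 μM. LC50 taken as mean concentration giving 50% hemolysis across three independent incubations.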

[5] = organism: Rattus norvegicus; test: Cytotoxicity in rat BRIN-BD11 cells assessed as effect on plasma membrane integrity through LDH release up to 1 uM after 20 mins in presence of glucose by nonradioactive CytoTox96 assay; assay type: toxicity, cell-based; details: brin-bd11, 20 min; procedure, shortened: as §1
[6] = tested on: BRIN-BD11; test: Inhibition of Katp in rat BRIN-BD11 cells assessed as insulin release at 1 uM after 20 mins in presence of 5.6 mM glucose by radioimmunoassay relative to basal level; assay type: cell-based; design: scale not given: the % may be the effect or the level left; procedure, shortened: as §2
[7] = organism: Mus musculus; test: Antiinflammatory activity in C57BL/6 mouse unstimulated peritoneal cells assessed as reduction of IFN-gamma at 1 ug/ml after 24 hrs by ELISA; assay type: functional
Procedure, shortened: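 Peritoneal cells lavaged with 5 mL cold PBS from unstimulated adult C57BL/6 mice (mixed macrophages, B-, T-, NK cells), resuspended in RPMI 1640 + 10% FBS, 2 × 10^5 cells/well. Peptides at 1, 5 and 10 μg/mL for 24 h at 37 °C; three independent incubations, 6 mice per group. IFN-γ in cell-free supernatant by ELISA in triplicate, compared with medium only.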

[8] = Induction of GLP1 release in mouse GLUTag cells assessed as minimum concentration required to produce increase in rate of GPL1 release over the basal rate after 2 hrs in presence of 2 mM glucose by ELISA
[9] = Induction of GLP1 release in mouse GLUTag cells at 1 uM after 2 hrs in presence of 2 mM glucose by ELISA relative to basal level
[10] = tested on: BRIN-BD11; test: Inhibition of Katp in rat BRIN-BD11 cells assessed as minimum concentration required to produce 83% increase in rate of insulin release over the basal rate after 20 mins in presence of 5.6 mM glucose by radioimmunoassay; assay type: cell-based; procedure, shortened: as §2
[11] = Induction of increase in glucose-induced insulin secretion in rat BRIN-BD11 cells assessed as insulin release per million cells at 30 mM after 20 mins by radioimmunoassay (reference value: 1 +/- 0.03 ng); assay type: functional; procedure, shortened: as §2
[12] = Induction of increase in glucose-induced insulin secretion in rat BRIN-BD11 cells assessed as insulin release per million cells at 10 mM after 20 mins by radioimmunoassay (reference value: 1 +/- 0.03 ng); assay type: functional; procedure, shortened: as §2
[13] = tested on: BRIN-BD11; test: Inhibition of Katp in rat BRIN-BD11 cells assessed as increase in rate of insulin release after 20 mins in presence of 5.6 mM glucose by radioimmunoassay relative to basal level; assay type: cell-based; procedure, shortened: as §2
[14] = tested on: BRIN-BD11; test: Inhibition of Katp in rat BRIN-BD11 cells assessed as increase in insulin release after 20 mins by radioimmunoassay; assay type: cell-based

Row | SMILES | Activity [1] | Activity [3] | Activity [4] | Activity [5] | Activity [6] | Activity [8] | Activity [9] | further results
1 | CC[C@H](C)[C@H](NC(=O)[C@H](CS)NC(=O)[C@@H](NC(=O)[C@@H](N)CCCNC(=N)N)[C@@H](C)O)C(=O)N1CCC[C@H]1C(=O)N[C@H](C(=O)N1CCC[C@H]1C(=O)N1CCC[C@H]1C(=O)N[C@H](C(=O)N[C@@H](CS)C(=O)N[C@@H](Cc1ccccc1)C(=O)O)C(C)C)[C@@H](C)CC (H-RTCIPIPPVCF-OH) | Non-Toxic | 1 ×10⁻⁶ M | Non-Toxic | Non-Toxic | 163% | 1 ×10⁻⁸ M |  | Activity [2]: 289.3%; Activity [7]: Active
2 | CC[C@H](C)[C@H](NC(=O)[C@H](CS)NC(=O)[C@@H](NC(=O)[C@@H](N)CCCNC(=N)N)[C@@H](C)O)C(=O)N1CCC[C@H]1C(=O)N[C@H](C(=O)N1CCC[C@H]1C(=O)N[C@@H](CC(C)C)C(=O)N[C@H](C(=O)N[C@@H](CCSC)C(=O)N[C@@H](CS)C(=O)O)C(C)C)[C@@H](C)CC (H-RTCIPIPLVMC-OH) | Non-Toxic | 1 ×10⁻⁷ M | Non-Toxic | Non-Toxic | 201% | 1 ×10⁻⁷ M | 193% | Activity [7]: Active
3 | CC[C@H](C)[C@H](NC(=O)[C@@H](N)CCCNC(=N)N)C(=O)N[C@@H](CS)C(=O)N[C@H](C(=O)N1CCC[C@H]1C(=O)N[C@H](C(=O)N1CCC[C@H]1C(=O)N[C@@H](Cc1ccccc1)C(=O)N1CCC[C@H]1C(=O)N[C@@H](CCSC)C(=O)N[C@@H](CS)C(=O)N[C@@H](Cc1ccc(O)cc1)C(=O)O)[C@@H](C)CC)[C@@H](C)O (H-RICTPIPFPMCY-OH) | Non-Toxic |  | Non-Toxic | Non-Toxic | 395% |  | 159% | Activity [10]: 1 ×10⁻⁹ M
4 | CC[C@H](C)[C@H](NC(=O)[C@@H](N)CCCNC(=N)N)C(=O)N[C@@H](CS)C(=O)N[C@H](C(=O)N[C@@H](C)C(=O)N[C@H](C(=O)N1CCC[C@H]1C(=O)N[C@@H](CC(C)C)C(=O)N1CCC[C@H]1C(=O)N[C@@H](CCSC)C(=O)N[C@@H](CS)C(=O)N[C@@H](CC(C)C)C(=O)O)[C@@H](C)CC)[C@@H](C)O (H-RICTAIPLPMCL-OH) | Non-Toxic | 1 ×10⁻⁷ M | Non-Toxic | Non-Toxic | 233% | 1 ×10⁻⁶ M | 217.5% | 
5 | [Cl-].[K+] [POTASSIUM CHLORIDE] |  |  |  |  |  |  |  | Activity [11]: 4.05 ng
6 | C[C@H](N)C(=O)O [ALANINE] |  |  |  |  |  |  |  | Activity [12]: 3.05 ng
7 | CC[C@H](C)[C@H](NC(=O)[C@H](C)NC(=O)[C@H](CO)NC(=O)[C@H](CS)NC(=O)[C@@H](NC(=O)[C@@H](N)CCCNC(=N)N)C(C)C)C(=O)N1CCC[C@H]1C(=O)N[C@@H](CC(C)C)C(=O)N1CCC[C@H]1C(=O)N[C@@H](Cc1c[nH]c2ccccc12)C(=O)N[C@@H](CS)C(=O)N[C@@H](Cc1cnc[nH]1)C(=O)O (H-RVCSAIPLPWCH-OH) |  |  |  |  |  |  |  | inhibition [13]: Dose-dependent effect; inhibition [14]: Dose-dependent effect
